Experimental data gathered from unrelated publications.
Compare with care: the assays were run in different laboratories.
Cell line: HCT-116
Read-out: cell growth or viability

Cc1nc(Nc2ccc3c(c2)C(C)(C)C(=O)N3C)c2ccccc2n1 — IC50 (MTT): > 50 µM
COc1ccc(-c2cc(-c3ccc(C)cc3)nc3c2c(=O)n(C)c(=O)n3C)cc1OC — IC50 (MTT; 48 h): 20.8 µM
Cc1nc(Nc2ccc3c(c2)/C(=C/c2ccccc2Cl)C(=O)N3)c2ccccc2n1 — IC50 (MTT): 3.67 µM
O=C(O)c1ccccc1Nc1cccc(C(F)(F)F)c1 — GI50 (CCK-8; 72 h): > 40 µM
COc1ccc(NC(=O)c2ccc(-n3cc(CNc4nc(OC)nc(OC)n4)nn3)cc2)cc1 — IC50 (MTT; 72 h): 0.0123 µM
COc1ccc(-c2cc(-c3cc(OC)ccc3OC)c3c(=O)n(C)c(=O)n(C)c3n2)cc1 — IC50 (MTT; 48 h): 11.1 µM
COc1nc(NCc2cn(-c3ccc(NC(=O)c4ccc(C)cc4)cc3)nn2)nc(OC)n1 — IC50 (MTT; 72 h): 0.0599 µM
COc1ccc(-c2cc(-c3ccc(C)cc3)nc3[nH]c(=O)[nH]c(=O)c23)cc1OC — IC50 (MTT; 48 h): 19 µM
COc1nc(NCc2cn(-c3ccc(NC(=O)c4ccc([N+](=O)[O-])cc4)cc3)nn2)nc(OC)n1 — IC50 (MTT; 72 h): 0.0578 µM
COc1cc2ncnc(Nc3ccc4c(c3)/C(=C/c3cccc(Cl)c3)C(=O)N4C)c2cc1OC — IC50 (MTT): 8.36 µM
Cc1ccc(-c2cc(-c3ccc(Cl)cc3)c3c(=O)n(C)c(=O)n(C)c3n2)cc1 — IC50 (MTT; 48 h): 5.87 µM
C=CC(=O)c1cccnc1Nc1cc(C(F)(F)F)ccc1OCc1ccccc1 — GI50 (CCK-8; 72 h): 8.72 µM
CC(=NNC(=O)COc1ccc2c(C)c(Cc3ccccc3)c(=O)oc2c1C)c1ccc(Br)cc1 — viability (MTT; 0.4 µg/mL): 64.3%
COc1nc(NCc2cn(-c3ccc(C(=O)Nc4ccc(Cl)cc4)cc3)nn2)nc(OC)n1 — IC50 (MTT; 72 h): 0.0329 µM
COc1cc2ncnc(N(C)c3ccc4c(c3)/C(=C/c3cccc(Cl)c3)C(=O)N4C)c2cc1OC — IC50 (MTT): 7.52 µM
COc1ccc(-c2cc(-c3c(OC)cccc3OC)c3c(=O)n(C)c(=O)n(C)c3n2)cc1 — IC50 (MTT; 48 h): 5.44 µM
COc1nc(NCc2cn(-c3ccc(C(=O)Nc4ccc([N+](=O)[O-])cc4)cc3)nn2)nc(OC)n1 — IC50 (MTT; 72 h): 0.059 µM
C=CC(=O)c1cccnc1Nc1cccc(C(F)(F)F)c1 — GI50 (CCK-8; 72 h): 34.9 µM
COc1nc(NCc2cn(-c3ccc(C(=O)Nc4ccc(C)cc4)cc3)nn2)nc(OC)n1 — IC50 (MTT; 72 h): 0.0276 µM
COc1ccc(-c2cc(-c3ccccc3Cl)c3c(=O)[nH]c(=O)[nH]c3n2)cc1 — IC50 (MTT; 48 h): 13.4 µM
Cc1nc(Nc2ccc3c(c2)/C(=C/c2ccccc2)C(=O)N3Cc2ccccc2)c2ccccc2n1 — IC50 (MTT): 3.39 µM
COc1ccc(-c2cc(-c3ccc(OC)cc3)c3c(=O)[nH]c(=O)[nH]c3n2)cc1 — IC50 (MTT; 48 h): 6.59 µM
Cc1nc(Nc2ccc3c(c2)/C(=C/c2ccccc2C)C(=O)N3C)c2ccccc2n1 — IC50 (MTT): 20.6 µM
COc1nc(NCc2cn(-c3ccc(C(=O)Nc4ccc(C(F)(F)F)cc4)cc3)nn2)nc(OC)n1 — IC50 (MTT; 72 h): 0.00141 µM
Cc1ccc(-c2cc(-c3ccc(Cl)c(F)c3)c3c(=O)[nH]c(=O)[nH]c3n2)cc1 — IC50 (MTT; 48 h): 11.2 µM
COc1cc2ncnc(N(C)c3ccc4c(c3)/C(=C/c3ccccc3)C(=O)N4C)c2cc1OC (mixture of isomers) — IC50 (MTT): 6.91 µM
